Assay results reported in ChEMBL document CHEMBL1127574, “Design and synthesis of ellipticinium salts and 1,2-dihydroellipticines with high selectivities against human CNS cancers in vitro” (1994).

Columns and labels:
Type in all cases: functional
[1] = tested on: A549; assay: Tested in vitro for cytotoxicity in A549/ATCC cell line of Non-Small Cell Lung Cancer; details: Homo sapiens, read-out: Log TGI (converted)
Outline: (§1)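 Compounds dissolved in DMSO, then diluted 500-fold into aqueous medium. The resulting aqueous solutions or suspensions were added to the cultured human tumour cell lines, and the cells were exposed for 48 h. Growth was read colorimetrically in one of two ways: a metabolic assay in which viable cells reduce a tetrazolium salt to a formazan dye, or a protein stain for total cellular protein.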

[2] = tested on: KM-20L2; assay: Tested in vitro for cytotoxicity in KM20L2 cell line of Colon Cancer; details: Homo sapiens, read-out: Log TGI (converted)
Outline: (§2)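 Compound DMSO solutions diluted 500-fold into aqueous medium; the resulting solutions or suspensions were added to cultured human tumor cells for 48 h. Growth was read colorimetrically, either by tetrazolium reduction to formazan by viable cells or by a protein stain for total cellular protein.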

[3] = tested on: HOP-62; assay: Tested in vitro for cytotoxicity in HOP-62 cell line of Non-Small Cell Lung Cancer; details: Homo sapiens, read-out: Log TGI (converted); outline: as §1
[4] = tested on: SK-OV-3; assay: Tested in vitro for cytotoxicity in SK-OV-3 cell line of Ovarian Cancer; details: Homo sapiens, read-out: Log TGI (converted)
Outline: (§3)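 Compounds dissolved in DMSO and diluted 500-fold into aqueous medium; aliquots of the resulting solutions or suspensions added to cultured human tumor cells for 48 h. Growth read colorimetrically, either by tetrazolium reduction to formazan by viable cells or by protein staining of total cellular protein.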

[5] = tested on: UACC-62; assay: Tested in vitro for cytotoxicity in UACC-62 cell line of Melanoma; details: Homo sapiens, read-out: Log TGI (converted); outline: as §3
[6] = tested on: RXF 631; assay: Tested in vitro for cytotoxicity in RXF-631 cell line of Renal cancer; details: Homo sapiens, read-out: Log TGI (converted); outline: as §1
[7] = tested on: LXFL 529; assay: Tested in vitro for cytotoxicity in LXFL-529 cell line of Non-Small Cell Lung Cancer; details: Homo sapiens, read-out: Log TGI (converted); outline: as §1
[8] = tested on: OVCAR-8; assay: Tested in vitro for cytotoxicity in OVCAR-8 cell line of Ovarian Cancer; details: Homo sapiens, read-out: Log TGI (converted); outline: as §1
[9] = tested on: COLO 205; assay: Tested in vitro for cytotoxicity in COLO 205 cell line of Colon Cancer; details: Homo sapiens, read-out: Log TGI (converted); outline: as §1
[10] = tested on: CAKI-1; assay: Tested in vitro for cytotoxicity in CAKI-1 cell lines; details: Homo sapiens; outline: as §1
[11] = tested on: A549; assay: Tested in vitro for cytotoxicity in A549/ATCC cell lines; details: Homo sapiens; outline: as §1
[12] = tested on: UO-31; assay: Tested in vitro for cytotoxicity in UO-31 cell line of Renal cancer; details: Homo sapiens, read-out: Log TGI (converted); outline: as §3
[13] = tested on: IGROV-1; assay: Tested in vitro for cytotoxicity in IGROV1 cell line of Ovarian Cancer; details: Homo sapiens, read-out: Log TGI (converted); outline: as §1
[14] = tested on: ACHN; assay: Tested in vitro for cytotoxicity in ACHN cell line of Renal cancer; details: Homo sapiens, read-out: Log TGI (converted); outline: as §1
[15] = tested on: K562; assay: Tested in vitro for cytotoxicity in K-562 cell line of Leukemia; details: Homo sapiens, read-out: Log TGI (converted); outline: as §1
[16] = tested on: SK-MEL-5; assay: Tested in vitro for cytotoxicity in SK-MEL-5 cell line of Melanoma; details: Homo sapiens, read-out: Log TGI (converted); outline: as §3
[17] = tested on: IGROV-1; assay: Tested in vitro for cytotoxicity in IGROV1 cell lines; details: Homo sapiens; outline: as §1
[18] = tested on: SF-268; assay: Tested in vitro for cytotoxicity in SF-268 cell line of CNS cancer; details: Homo sapiens, read-out: Log TGI (converted); outline: as §1
[19] = tested on: NCI-H522; assay: Tested in vitro for cytotoxicity in NCI-H522 cell line of Non-Small Cell Lung Cancer; details: Homo sapiens, read-out: Log TGI (converted); outline: as §1
[20] = tested on: Malme-3M; assay: Tested in vitro for cytotoxicity in MALME-3M; details: Homo sapiens; outline: as §1
[21] = tested on: HCC 2998; assay: Tested in vitro for cytotoxicity in HCC2998 cell line of Colon Cancer; details: Homo sapiens, read-out: Log TGI (converted); outline: as §1
[22] = tested on: SF-539; assay: Tested in vitro for cytotoxicity in SF-539 cell line of CNS Cancer; details: Homo sapiens, read-out: Log TGI (converted); outline: as §1
[23] = tested on: RPMI-8226; assay: Tested in vitro for cytotoxicity in RPMI-8226 cell line of Leukemia; details: Homo sapiens, read-out: Log TGI (converted); outline: as §1
[24] = tested on: DMS-114; assay: Tested in vitro for cytotoxicity in DMS114 cell lines; details: Homo sapiens; outline: as §1
[25] = tested on: LOX IMVI; assay: Tested in vitro for cytotoxicity in LOX IMVI cell line of Melanoma; details: Homo sapiens, read-out: Log TGI (converted); outline: as §1
[26] = tested on: SF-295; assay: Tested in vitro for cytotoxicity in SF-295 cell line of CNS Cancer; details: Homo sapiens, read-out: Log TGI (converted); outline: as §1
[27] = tested on: OVCAR-3; assay: Tested in vitro for cytotoxicity in OVCAR-3 cell line of Ovarian Cancer; details: Homo sapiens, read-out: Log TGI (converted); outline: as §2
[28] = tested on: M19-MEL; assay: Tested in vitro for cytotoxicity in M19-MEL cell line of Melanoma; details: Homo sapiens, read-out: Log TGI (converted); outline: as §1
[29] = tested on: NCI-H23; assay: Tested in vitro for cytotoxicity in NCI-H23 cell line of Non-Small Cell Lung Cancer; details: Homo sapiens, read-out: Log TGI (converted); outline: as §1
[30] = tested on: COLO 205; assay: Tested in vitro for cytotoxicity in COLO 205 cell lines; details: Homo sapiens; outline: as §1
[31] = tested on: HOP-92; assay: Tested in vitro for cytotoxicity in HOP-92 cell line of Non-Small Cell Lung Cancer; details: Homo sapiens, read-out: Log TGI (converted); outline: as §1

`COc1ccc2[nH]c3c(C)c4cc[n+](C)cc4c(C)c3c2c1` was tested, and the TGI [1] was over 100 µM, the TGI [2] was over 100 µM and the TGI [3] was 6.31 µM. The TGI [4] was over 100 µM, the TGI [5] was over 100 µM and the TGI [6] was over 100 µM. The TGI [7] was 10 µM, the TGI [8] was 31.6 µM and the TGI [9] was 39.8 µM. The GI50 [10] was 48.2 µM, the GI50 [11] was 1.52 µM and the TGI [12] was over 100 µM. The TGI [13] was over 100 µM, the TGI [14] was over 100 µM and the TGI [15] was over 100 µM. The TGI [16] was 20 µM, the GI50 [17] was 3.62 µM and the TGI [18] was 5.01 µM. It also gave a TGI [19] of 7.94 µM, a GI50 [20] of 5.27 µM and a TGI [21] of 63.1 µM. The TGI [22] was 6.31 µM, the TGI [23] was over 100 µM and the GI50 [24] was 0.811 µM. It also gave a TGI [25] of over 100 µM, a TGI [26] of 6.31 µM and a TGI [27] of 100 µM. It also gave a TGI [28] of 25.1 µM, a TGI [29] of 10 µM and a GI50 [30] of 2.4 µM. It also gave a TGI [31] of 79.4 µM.
